Screening results: PubChem, Broad Institute
Rows were chosen to be rich in hits. Some 4.4% of all compounds tested hit in one or more screens of this group.
T cruzi inh – T. cruzi replication inhibition | T. cruzi beta-gal in NIH3T3, luminescence, 90 h | inhibition, % (test concentration not listed) | actives 1.4% (n = 300,000);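 active = mean inhibition across valid replicates above about 55%, limit read from the data; inconclusive = mean below that limit but half or more replicates reach it; inactive = mean below it, under half of replicates reach it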;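 note: signal also drops with host cell toxicity which is not excluded here; 0% = plate median of DMSO wells and 100% = zero luminescence signal; higher percent means less beta-gal luminescence so fewer parasites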
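Read-out: Parasite load inhibition, % | Test system: Mouse NIH/3T3 fibroblasts infected with β-gal-expressing T. cruzi Tulahuen C4 | Amount: 5,000 cells/well | Medium: DMEM, 2% fetal bovine serum | Signal: GalScreen β-gal luminescence, detergent lysis, 60 min | Timing: 3 h attach, ≥90 h co-culture | Also added: Tulahuen C4 trypomastigotes, 5000/well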
HSF1 inhib – HSF1 inhibition. actives 0.77% (n = 300,000). AID 2098. NIH3T3-HGL HSE-luciferase, MG132-induced, luminescence 8 h; hits give low values. activity change, negative = inhibition, % at 7.5 µM (by protocol);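 active = more than half of replicate wells show activity change below -50%, luminescence cut by over half; inconclusive = some wells, but at most half, below -50%; inactive = no replicate well below -50%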;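 note: luciferase reports HSF-1 transcriptional activity via heat shock element; 0% = median of DMSO wells and -100% = zero luminescence signal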
HSF-1 act – increases HSF-1 driven luciferase reporter signal. NIH3T3-HGL HSF-1 luciferase reporter, MG132, 8 h; 100% = twice DMSO control signal. activation, % at 9 µM. actives 1.7% (n = 300,000). AID 504408;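 active = mean replicate activation of at least 50% with a set share of replicates each reaching 50%; inconclusive = only one of those two conditions met; inactive = mean below 50% and too few replicates reaching it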;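 note: 0% = median of the neutral control wells and 100% = twice that signal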
HIF act – HIF pathway transcriptional activation. U2OS HRE-luciferase reporter, luminescence; normalized: DMSO 0%, desferrioxamine 100%. actives 0.32% (n = 300,000). activation, % at 7.5 µM (by protocol);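 active = mean activation of at least 10% of the iron chelator positive control signal, with at least half of replicates also reaching 10%; inconclusive = mean and replicate majority disagree about reaching 10%; inactive = mean and most replicates under 10%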
Calb FLC – C. albicans growth modulation with fluconazole. C. albicans CaCi-2 + fluconazole, Alamar Blue growth, 48 h. actives 0.57% (n = 300,000). growth inhibition, % (test concentration not listed);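 active = growth inhibition above about 58% in most replicates, limit read from the data, passing the limit was not always enough; inconclusive = exactly half the replicates above a set limit; inactive = most replicates below a set limit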;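 note: all wells also contain fluconazole at 8 µg/ml as a sub-toxic cotreatment; 0% = median of DMSO wells and 100% = median of geldanamycin control wells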
The depositor's hits bear a star; ? = inconclusive; · = no result given.

SMILES | T cruzi inh | HSF1 inhib | HSF-1 act | HIF act | Calb FLC
COc1ccc2[nH]c(C)c(CCNCc3cc(OC)c(OC)c(OC)c3)c2c1 | 11.1 | -5.3 | 3.3 | -0.5 | -3.2
CN1c2ccc([N+](=O)[O-])cc2CC2(C(=O)NC(=O)NC2=O)C1c1ccccc1 (stereo not drawn) | -0.1 | 8.6 | 21.4 | -0.4 | -4.2
CN(C)C(=O)Oc1ccc2c(c1)O/C(=C\c1cccc(Cl)c1)C2=O | 4.9 | 14.1 | 35.4 | 2.4 | -14.7
N#CCCn1cc(C(=O)Nc2ccc(F)cc2)c(-c2ccccc2)n1 | 8.3 | 0.8 | -14.0 | 1.3 | 0.4
O=C(CCC(=O)N1CC2C[C@@H](C1)Cn1c2cccc1=O)NCCc1ccccc1 | -12.9 | -4.1 | -4.0 | 0.0 | -0.8
COC(=O)C1=C(c2ccccc2)C[C@@H]2CC[C@H]1N2C(=O)NC1CCCCC1 | 6.7 | -1.0 | -3.6 | -0.6 | -23.8
Cc1ccc(-c2cc(-c3ccc(C)cc3)[n+](-c3ccc(C(=O)[O-])cc3)c(-c3ccc(C)cc3)c2)cc1 | 40.9 | -28.8 | -31.7 | -1.3 | 37.5
COc1ccc(CCNCc2ccc(Br)cc2)cc1OC | 35.5 | 22.4 | 51.2* | -0.5 | 0.9
CCN(CC)C(=O)c1ccc(NC(=O)Nc2ccccc2F)cc1 | -1.8 | -64.4* | -70.5 | -4.5 | 10.5
COc1ccc2c(c1)c(C(=O)C(C)N1CCCCC1)c(C)n2C (stereo not drawn) | -17.7 | -7.8 | 4.1 | -7.5 | 2.7
C[n+]1c(-c2ccccc2)cc(-c2ccc(Cl)cc2)cc1-c1ccccc1 | 51.1 | -5.9 | 15.6 | -0.5 | 97.0*
Cc1cc(C(=O)CS(=O)(=O)c2ccccc2)cc(C)c1OC(=O)N(C)C | -1.2 | 15.8 | 32.8 | 0.3 | 36.0
CN(C)c1ccc(-[n+]2c(-c3ccccc3)cc(-c3ccccc3)cc2-c2ccccc2)cc1 | 60.7* | -16.7 | -15.9 | -0.4 | 90.4*
Cc1ccccc1-n1c(O)c(C=Nc2ccc(N(C)C)cc2)c(=O)[nH]c1=O | 38.3 | 20.8 | 64.0* | 0.3 | 43.0
CCC(C)n1c(O)c(/C=N/Nc2ccccc2)c(=O)[nH]c1=S (stereo not drawn) | -5.2 | -5.3 | 0.7 | -0.2 | 8.7
O=C1NC(=O)N(Cc2ccc(F)cc2)C(=O)/C1=C\C=C\c1ccco1 | -57.5 | 42.6 | 81.9* | -1.0 | 8.0
COc1ccc(OC)c(N2C(=O)NC(=O)/C(=C\c3ccc([N+](=O)[O-])s3)C2=O)c1 | ? | -62.8* | -70.0 | -0.5 | 31.8
Cc1ccc(-c2cc(-c3ccc(C)cc3)[n+](-c3ccccc3)c(-c3ccc(C)cc3)c2)cc1 | 48.5 | 2.4 | 4.6 | -1.2 | 106.1*
COC(=O)[C@]12OC[C@]34C([C@@H](O)[C@@H]1O)[C@]1(C)CC(=O)C(O)=C(C)[C@@H]1C[C@H]3OC(=O)[C@H](O)[C@@H]24 (stereo partly drawn) | 3.3 | -68.9* | -73.8 | 20.8* | 2.3
Fc1ccc(CCNCc2ccc(Cl)c(Cl)c2)cc1 | 67.2* | 6.2 | -6.9 | -0.2 | -6.1
Cc1ccccc1-n1c(O)c(/C=C2/C(c3ccccc3)=Nc3ccccc32)c(=O)[nH]c1=O | -5.5 | 3.2 | 21.9 | 0.4 | -2.9
COc1ccc(CNCCc2ccc(Cl)cc2)c(OC)c1OC | 64.1* | 1.5 | 0.4 | -0.6 | -2.3
COC(=O)C1=Nc2ccccc2/C1=C\c1c(O)n(-c2cc(OC)ccc2OC)c(=O)[nH]c1=O | -14.0 | -13.7 | -2.0 | 547.6* | 15.4
O=c1c2ccccc2nc(-c2ccccc2)n1-c1ccc(O)cc1 | 9.1 | 11.2 | 9.6 | 0.1 | -6.0
Cc1ccc(-c2nn(Cc3ccccc3)cc2C=O)cc1 | 8.9 | 44.4 | 53.3* | 4.1 | 1.7
SMILES | T cruzi inh | HSF1 inhib | HSF-1 act | HIF act | Calb FLC
COc1ccc(C2C(C#N)=C(N)Oc3c2c(=O)oc2ccccc32)cc1Cn1cc([N+](=O)[O-])cn1 (stereo not drawn) | -12.1 | 1.2 | 20.9 | 0.2 | 8.8
COc1ccc2c(c1)/C(=C/c1cnc[nH]1)C(=O)N2 | 31.0 | 31.7 | 32.2 | 9.9* | ·
Cc1ccc(-c2cc(-c3ccccc3)cc(-c3ccccc3)[n+]2-c2ccccc2)cc1 | 49.4 | -17.5 | -25.0 | -0.9 | 86.1*
O=C1NC2C(O)C(O)C(O)C(O)C2c2cc3c(c(O)c21)OCO3 (stereo not drawn) | · | 88.6* | 88.6* | · | ·
CCN(CC)c1ccc(CNCCc2ccc(F)cc2)cc1 | 52.5 | 1.3 | 3.0 | 0.3 | -19.7
CC(C)CN1CCN(Cc2cccc3c2OCO3)CC1CCO (stereo not drawn) | -10.1 | -2.4 | 3.0 | -0.1 | -10.5
CCOc1cccc(C2NCc3ccccc3-n3cccc32)c1O (stereo not drawn) | -1.1 | 79.8 | 92.6* | -1.0 | -2.1
CCCCC(CC)CNCC(O)c1ccccc1 (stereo not drawn) | 77.7* | -1.3 | -2.8 | -0.1 | -1.8
CN1c2ccc([N+](=O)[O-])cc2CC2(C(=O)NC(=O)N(c3ccccc3)C2=O)C1c1ccccc1 (stereo not drawn) | 71.8* | -3.7 | -13.7 | 0.0 | -6.0
COc1ccc(C2=CC(c3ccc(OC)c(OC)c3)c3c(c4ccccc4oc3=O)O2)cc1OC (stereo not drawn) | 16.4 | -56.0* | -64.1 | 3.0 | -3.1
Cc1ccc(-c2nn(Cc3ccccc3)cc2C(=O)O)cc1 | -6.9 | -6.0 | 4.9 | 0.3 | -1.3
CC(=O)C1C2c3ccccc3O[C@@]1(C)N=c1s/c(=C/c3ccoc3)c(=O)n12 (stereo partly drawn) | 12.0 | 0.4 | · | -0.1 | -46.8
COc1cc2c3cc1Oc1cc(ccc1O)C[C@@H]1c4c(cc(OC)c(O)c4Oc4ccc(cc4)C[C@H]3N(C)CC2)CCN1C | 25.6 | -7.1 | 7.3 | 1.6 | -13.1
COc1cccc(NC(=O)CN2CC(c3ccccc3)CC2=O)c1 (stereo not drawn) | 1.2 | -5.8 | -5.2 | 0.1 | -8.2
C=CCn1c(O)c(C(C)=NCC2CCCO2)c(=O)[nH]c1=O (stereo not drawn) | 13.7 | -3.3 | -1.1 | -0.1 | -1.0
CN(C(=O)c1ccc(Cl)nc1)C1(c2ccccc2Cl)CCCCC1=O (stereo not drawn) | 0.4 | -4.3 | 15.2 | 0.1 | 4.9
CN1C(=O)C(O)N=C(c2ccccc2)c2ccccc21 (stereo not drawn) | 6.4 | -9.1 | -6.1 | -0.9 | 4.7
COc1cc(OC)c(OC)cc1CNCCc1ccc(OC)c(OC)c1 | -3.7 | -10.7 | 7.9 | 0.0 | -3.8
Cc1nc2ccc(P(=O)(O)O)cc2s1 | -15.8 | -0.4 | 2.6 | -0.3 | -4.0
O=c1[nH]sc2cc(F)ccc12 | 86.9* | -21.6 | 1.4 | -1.3 | 6.3
Cc1cccc(CCNCc2cc3cccc(C)c3[nH]c2=O)c1 | 35.2 | -3.8 | 11.0 | 0.2 | -4.1
